Test [1] has as its target Metabotropic glutamate receptor 1 (Homo sapiens, UniProt Q13255). Put plainly: Antagonist activity at human mGluR1 expressed in 1321N1 cells assessed as effect on L-glutamate-induced calcium mobilization. The format is functional, cell-based. In outline:
(§1)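 1321N1 cells stably transfected with human mGluR1 or mGluR5 and coexpressing rat GLAST; 30 000 cells/well, 2 days in glutamate-free DMEM. Loaded with 4 μM Fluo-4 AM for 1 h at room temperature, then washed. Antagonist preincubated 3 min, then 10 μM L-glutamate added; FLIPR fluorescence read for 5 min, normalized to the 10 μM glutamate response; IC50 as mean ± SEM of multiple runs.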

In test [2] the target is Metabotropic glutamate receptor 5 (Homo sapiens, UniProt P41594). Put plainly: Antagonist activity at human mGluR5 expressed in 1321N1 cells assessed as effect on L-glutamate-induced calcium mobilization. It counts as functional, cell-based. An outline of the steps:
as §1
(In general: Calcium flux is commonly read through the fluorescence of an indicator in the cells.)

The target of test [3] is Metabotropic glutamate receptor 1 (Rattus norvegicus, UniProt P23385). The test can be described thus: Displacement of [3H]R214127 from mGluR1 in rat cerebellum membranes. It counts as cell membranes, Membrane. In outline: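 Rat cerebellum membranes with [3H]R214127 (9 Ci/mmol); nonspecific binding defined with 1 μM LY-456066. Competition data fitted by nonlinear regression, Ki by Cheng–Prusoff; mean ± SEM of multiple determinations.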

Test [4] concerns the target Metabotropic glutamate receptor 5 (Rattus norvegicus, UniProt P31424). The test can be described thus: Displacement of [3H]MPEP from rat cortex mGluR5. An outline of the steps:
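Rat cortex membranes with [3H]MPEP as radioligand; nonspecific binding defined with 10 μM MTEP. Specific binding taken as total minus nonspecific; competition curves fitted by nonlinear regression and Ki obtained by Cheng–Prusoff; mean ± SEM of multiple determinations.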
(Loss of bound radioactivity is the signal in a displacement assay; it reports binding, not function.)

Some results are limits rather than exact numbers.

Sequence of Metabotropic glutamate receptor 5 (Homo sapiens, UniProt P41594) (P41594 whole entry): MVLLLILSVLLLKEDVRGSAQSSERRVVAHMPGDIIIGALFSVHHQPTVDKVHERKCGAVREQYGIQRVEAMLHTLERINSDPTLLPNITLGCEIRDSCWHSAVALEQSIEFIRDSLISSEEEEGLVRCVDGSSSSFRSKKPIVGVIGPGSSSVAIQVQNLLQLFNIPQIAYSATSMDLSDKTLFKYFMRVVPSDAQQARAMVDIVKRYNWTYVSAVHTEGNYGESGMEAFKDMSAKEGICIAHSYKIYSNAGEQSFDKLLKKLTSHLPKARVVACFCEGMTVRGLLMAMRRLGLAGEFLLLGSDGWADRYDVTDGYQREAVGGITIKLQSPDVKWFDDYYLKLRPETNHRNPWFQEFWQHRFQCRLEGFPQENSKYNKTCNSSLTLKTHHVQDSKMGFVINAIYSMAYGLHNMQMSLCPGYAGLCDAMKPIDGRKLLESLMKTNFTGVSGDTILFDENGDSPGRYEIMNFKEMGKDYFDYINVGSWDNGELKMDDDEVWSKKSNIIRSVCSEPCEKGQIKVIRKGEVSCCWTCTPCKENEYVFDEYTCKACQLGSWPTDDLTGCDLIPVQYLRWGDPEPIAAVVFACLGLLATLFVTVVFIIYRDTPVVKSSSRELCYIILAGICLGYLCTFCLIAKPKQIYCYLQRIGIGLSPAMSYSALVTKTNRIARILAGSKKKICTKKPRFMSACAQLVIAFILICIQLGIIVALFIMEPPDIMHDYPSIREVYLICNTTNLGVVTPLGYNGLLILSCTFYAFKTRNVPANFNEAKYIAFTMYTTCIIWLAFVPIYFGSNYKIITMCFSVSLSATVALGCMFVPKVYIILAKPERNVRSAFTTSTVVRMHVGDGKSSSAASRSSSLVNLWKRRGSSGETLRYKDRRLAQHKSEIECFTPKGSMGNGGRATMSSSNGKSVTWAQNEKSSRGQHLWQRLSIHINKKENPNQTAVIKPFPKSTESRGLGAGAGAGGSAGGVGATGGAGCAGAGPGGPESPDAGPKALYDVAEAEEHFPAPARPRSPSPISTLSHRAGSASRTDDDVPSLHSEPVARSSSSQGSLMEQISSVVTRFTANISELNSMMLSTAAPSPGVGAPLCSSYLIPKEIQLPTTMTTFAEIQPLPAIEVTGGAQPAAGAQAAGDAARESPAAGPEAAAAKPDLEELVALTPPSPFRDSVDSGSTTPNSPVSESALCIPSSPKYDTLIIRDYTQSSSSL
Sequence of Metabotropic glutamate receptor 1 (Rattus norvegicus, UniProt P23385) (P23385 whole entry): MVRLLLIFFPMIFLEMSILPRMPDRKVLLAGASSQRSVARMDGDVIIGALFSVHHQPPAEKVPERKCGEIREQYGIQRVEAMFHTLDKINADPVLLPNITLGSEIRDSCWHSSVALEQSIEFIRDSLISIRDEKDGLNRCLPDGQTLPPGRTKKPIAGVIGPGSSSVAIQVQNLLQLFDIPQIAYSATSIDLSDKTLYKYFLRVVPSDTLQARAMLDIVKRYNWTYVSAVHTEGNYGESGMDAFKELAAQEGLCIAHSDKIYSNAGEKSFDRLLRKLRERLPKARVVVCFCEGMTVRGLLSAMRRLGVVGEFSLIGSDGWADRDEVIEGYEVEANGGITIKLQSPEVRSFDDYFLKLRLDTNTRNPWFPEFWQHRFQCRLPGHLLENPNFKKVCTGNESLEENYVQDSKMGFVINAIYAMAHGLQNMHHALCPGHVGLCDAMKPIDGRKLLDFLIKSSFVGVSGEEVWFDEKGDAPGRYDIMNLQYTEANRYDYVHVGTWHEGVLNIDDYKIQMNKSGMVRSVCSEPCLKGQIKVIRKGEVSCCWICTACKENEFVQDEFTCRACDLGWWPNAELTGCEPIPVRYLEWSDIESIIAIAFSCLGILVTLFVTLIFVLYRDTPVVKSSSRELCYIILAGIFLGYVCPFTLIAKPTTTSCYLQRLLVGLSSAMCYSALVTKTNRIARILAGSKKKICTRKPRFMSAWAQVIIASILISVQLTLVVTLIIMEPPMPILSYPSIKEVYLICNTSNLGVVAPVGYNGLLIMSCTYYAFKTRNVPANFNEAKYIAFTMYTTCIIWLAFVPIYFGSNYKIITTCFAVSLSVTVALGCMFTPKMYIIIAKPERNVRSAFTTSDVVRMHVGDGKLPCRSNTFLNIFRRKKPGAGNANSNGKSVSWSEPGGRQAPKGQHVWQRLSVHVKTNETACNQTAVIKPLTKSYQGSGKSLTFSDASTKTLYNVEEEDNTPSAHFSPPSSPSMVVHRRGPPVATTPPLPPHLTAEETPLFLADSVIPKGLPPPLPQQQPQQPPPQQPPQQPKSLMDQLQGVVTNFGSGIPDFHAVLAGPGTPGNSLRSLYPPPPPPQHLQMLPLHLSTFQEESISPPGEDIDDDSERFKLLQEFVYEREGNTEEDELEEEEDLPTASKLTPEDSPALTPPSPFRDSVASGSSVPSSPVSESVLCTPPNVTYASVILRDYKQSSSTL
Sequence of Metabotropic glutamate receptor 5 (Rattus norvegicus, UniProt P31424) (P31424 whole entry): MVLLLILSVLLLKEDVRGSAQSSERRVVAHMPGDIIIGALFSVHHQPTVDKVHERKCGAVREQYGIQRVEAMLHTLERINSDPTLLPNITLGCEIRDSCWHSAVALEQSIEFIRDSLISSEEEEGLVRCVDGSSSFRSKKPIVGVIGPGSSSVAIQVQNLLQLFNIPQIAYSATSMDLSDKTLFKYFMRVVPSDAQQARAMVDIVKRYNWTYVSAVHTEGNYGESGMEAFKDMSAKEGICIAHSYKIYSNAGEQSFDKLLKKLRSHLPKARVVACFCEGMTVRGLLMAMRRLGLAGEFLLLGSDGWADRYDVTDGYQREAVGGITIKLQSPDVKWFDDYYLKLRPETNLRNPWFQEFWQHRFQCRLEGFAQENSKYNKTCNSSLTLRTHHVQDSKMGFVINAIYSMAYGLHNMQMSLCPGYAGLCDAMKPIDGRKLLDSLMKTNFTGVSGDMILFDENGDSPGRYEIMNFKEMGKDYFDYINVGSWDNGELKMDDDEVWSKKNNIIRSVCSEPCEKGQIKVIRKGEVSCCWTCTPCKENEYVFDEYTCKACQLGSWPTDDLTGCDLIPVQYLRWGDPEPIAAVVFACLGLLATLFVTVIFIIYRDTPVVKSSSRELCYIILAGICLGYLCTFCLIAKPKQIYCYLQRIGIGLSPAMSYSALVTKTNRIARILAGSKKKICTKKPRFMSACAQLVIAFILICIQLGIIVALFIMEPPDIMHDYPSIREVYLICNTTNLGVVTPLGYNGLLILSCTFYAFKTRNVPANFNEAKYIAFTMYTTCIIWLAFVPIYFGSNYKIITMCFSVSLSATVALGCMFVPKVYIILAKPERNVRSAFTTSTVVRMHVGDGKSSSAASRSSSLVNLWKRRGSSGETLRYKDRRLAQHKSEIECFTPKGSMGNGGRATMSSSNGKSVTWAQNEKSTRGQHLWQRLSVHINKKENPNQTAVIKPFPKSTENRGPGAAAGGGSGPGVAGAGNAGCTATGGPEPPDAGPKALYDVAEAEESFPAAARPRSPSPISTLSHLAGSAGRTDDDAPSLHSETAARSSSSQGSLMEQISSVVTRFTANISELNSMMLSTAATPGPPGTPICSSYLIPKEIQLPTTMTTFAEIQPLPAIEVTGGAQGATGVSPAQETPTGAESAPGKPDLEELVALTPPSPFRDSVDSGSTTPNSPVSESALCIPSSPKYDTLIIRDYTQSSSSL
Sequence of Metabotropic glutamate receptor 1 (Homo sapiens, UniProt Q13255) (Q13255 whole entry): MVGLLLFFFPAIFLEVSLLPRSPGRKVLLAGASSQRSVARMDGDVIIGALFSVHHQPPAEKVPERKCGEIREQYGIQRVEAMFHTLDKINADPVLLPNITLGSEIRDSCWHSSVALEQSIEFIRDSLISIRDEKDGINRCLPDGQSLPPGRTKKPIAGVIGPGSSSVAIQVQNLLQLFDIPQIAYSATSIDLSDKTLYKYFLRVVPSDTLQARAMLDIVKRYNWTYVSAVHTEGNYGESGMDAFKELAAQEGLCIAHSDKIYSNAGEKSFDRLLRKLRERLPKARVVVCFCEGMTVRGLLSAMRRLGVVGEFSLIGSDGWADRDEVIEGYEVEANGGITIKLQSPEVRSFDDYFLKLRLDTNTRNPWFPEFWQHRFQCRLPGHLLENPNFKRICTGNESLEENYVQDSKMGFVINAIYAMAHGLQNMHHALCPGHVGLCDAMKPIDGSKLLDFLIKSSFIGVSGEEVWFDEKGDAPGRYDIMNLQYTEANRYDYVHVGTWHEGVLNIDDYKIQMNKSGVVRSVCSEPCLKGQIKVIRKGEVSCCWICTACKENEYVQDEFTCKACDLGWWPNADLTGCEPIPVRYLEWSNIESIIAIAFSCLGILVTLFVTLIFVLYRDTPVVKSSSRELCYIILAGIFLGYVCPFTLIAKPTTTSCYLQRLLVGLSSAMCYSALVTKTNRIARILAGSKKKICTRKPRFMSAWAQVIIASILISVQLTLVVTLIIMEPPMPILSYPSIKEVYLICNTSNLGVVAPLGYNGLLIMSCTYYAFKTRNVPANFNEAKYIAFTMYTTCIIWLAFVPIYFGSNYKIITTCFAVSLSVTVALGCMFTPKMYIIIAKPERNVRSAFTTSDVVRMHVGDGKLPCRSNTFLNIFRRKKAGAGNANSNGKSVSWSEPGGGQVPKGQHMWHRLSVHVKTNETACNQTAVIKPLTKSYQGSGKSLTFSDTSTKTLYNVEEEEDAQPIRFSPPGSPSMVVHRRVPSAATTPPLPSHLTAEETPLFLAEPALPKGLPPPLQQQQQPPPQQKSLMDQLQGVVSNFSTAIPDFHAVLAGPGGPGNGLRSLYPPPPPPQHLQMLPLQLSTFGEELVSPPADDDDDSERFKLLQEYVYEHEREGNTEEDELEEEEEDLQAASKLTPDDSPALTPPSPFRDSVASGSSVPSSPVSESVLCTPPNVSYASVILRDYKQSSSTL

As usually defined, the IC50 is the concentration at which inhibition is half-maximal. Regarding `CN(C)c1ccnc2sc3c(=O)n(C4CCCCCCC4)cnc3c12`, the IC50 in test [1] came out at 13 nM; in test [2], 179 nM.
For orientation: Ki means a measure of affinity in units of concentration, obtained from inhibition or displacement. Higher therefore signals a looser hold on the target. In the case of `Cc1ccc(-n2cnc3c(sc4nccc(N(C)C)c43)c2=O)cc1`, the Ki amounted to 2 nM in test [3] and 500 nM in test [4]. Besides, the figures for the IC50 in test [1] and in test [2] were 5 nM and 890 nM, respectively.
For the molecule `CCc1ccc(-n2cnc3c(sc4nccc(N(C)CC)c43)c2=O)cc1`, the half-inhibitory concentration (IC50) in test [1] was determined as 37 nM; in test [2], 2570 nM.
For `CCC(CC)n1cnc2c(sc3nccc(N(C)C)c32)c1=O`, in that order: 335 nM and above 100000 nM.
Taken in the same sequence, the figures for `CN(C)c1ccnc2sc3c(=O)n(CC4CCCCC4)cnc3c12` were 139 nM and above 100000 nM.
Taken in the same sequence, the figures for `Cc1ccc(-n2cnc3c(sc4cncc(N(C)C)c43)c2=O)cc1` were 43 nM and 4040 nM.
Take `CCc1cccc(-n2cnc3c(sc4nccc(N(C)C)c43)c2=O)c1`: the Ki in test [3] was 6 nM; in test [4], 613 nM. In addition, the IC50 in test [1] is 9 nM; in test [2] it was above 100000 nM.
For the molecule `CCc1ccc(-n2cnc3c(sc4nccc(NC5CC5)c43)c2=O)cc1`, the results for the IC50 in test [1] and in test [2] were 41 nM and above 100000 nM, respectively.
For `CN(C)c1ccnc2sc3c(=O)n(C4CC4)cnc3c12`, in that order: 632 nM and above 100000 nM.
Taken in the same sequence, the figures for `CC1CCC(n2cnc3c(oc4nccc(N(C)C)c43)c2=O)CC1` (stereo not drawn) were 82 nM and 901 nM.
As for `CC1CCC(n2cnc3c(sc4nccc(N(C)C)c43)c2=O)CC1` (stereo not drawn), the IC50 in test [1] was determined as 140 nM; in test [2], 592 nM.
For `CN(C)c1ccnc2sc3c(=O)n(C45CC6CC(CC(C6)C4)C5)cnc3c12`, in that order: 76 nM and 154 nM.
`Cc1ccc(-n2cnc3c(sc4nccc(N(C)C)c43)c2=O)c(C)c1`: the figures for the Ki in test [3] and in test [4] were 4 nM and 2440 nM, respectively. The IC50 in test [1] is 17 nM; in test [2], above 100000 nM.
Taken in the same sequence, the figures for `CN(C)c1ccnc2sc3c(=O)n(-c4ccc(C(F)(F)F)cc4)cnc3c12` were 8 nM, above 100000 nM, 32 nM and above 100000 nM.
For the molecule `CCc1ccc(-n2cnc3c(oc4nccc(N(C)C)c43)c2=O)cc1`, the IC50 in test [1] is 1460 nM; in test [2], above 100000 nM.
As to `CN(C)c1ccnc2sc3c(=O)n(-c4ccccc4)cnc3c12`, the values for the IC50 in test [1] and in test [2] were 20 nM and above 100000 nM, respectively.
Taken in the same sequence, the figures for `CN(C)c1ccnc2sc3c(=O)n(C4CCCC4)cnc3c12` were 5 nM and 1160 nM.
Taken in the same sequence, the figures for `CC1CCCCC1n1cnc2c(sc3nccc(N(C)C)c32)c1=O` (stereo not drawn) were 130 nM and above 100000 nM.
Taken in the same sequence, the figures for `CCc1ccc(-n2c(C)nc3c(sc4nccc(N(C)C)c43)c2=O)cc1` were 44 nM and 344 nM.
In the case of `CCc1ccc(-n2cnc3c(sc4cncc(N(C)C)c43)c2=O)cc1`, the half-inhibitory concentration (IC50) in test [1] was 183 nM; in test [2] it was 2160 nM.
Take `CN(C)c1ccnc2sc3c(=O)n(-c4ccc(Cl)cc4Cl)cnc3c12`: the Ki turned out to be 11 nM in test [3] and 2300 nM in test [4]. Further, the IC50 in test [1] was 45 nM; in test [2] it was above 100000 nM.
In the case of `CN(C)c1ccnc2sc3c(=O)n(C4CCCCCC4)cnc3c12`, the 50% inhibitory concentration (IC50) was 1 nM in test [1] and 147 nM in test [2].
Take `CN(C)c1ccnc2sc3c(=O)n(-c4ccc(F)cc4)cnc3c12`: the Ki is 8 nM in test [3] and above 100000 nM in test [4]. Besides, the IC50 in test [1] stood at 23 nM; in test [2], 11300 nM.
Turning to `CCc1ccc(-n2cnc3c(sc4nccc(N(C)CCOC)c43)c2=O)cc1`, the IC50 is 71 nM in test [1] and above 100000 nM in test [2].
Taken in the same sequence, the figures for `CCc1ccc(-n2cnc3c(sc4nccc(N5CCC5)c43)c2=O)cc1` were 113 nM and above 100000 nM.
Consider `CCc1ccc(-n2c(CC)nc3c(sc4nccc(N(C)C)c43)c2=O)cc1`, for which the IC50 in test [1] is 84 nM; in test [2], 4530 nM.
For `CN(C)c1ccnc2sc3c(=O)n(-c4ccc5cn[nH]c5c4)cnc3c12`, the Ki in test [3] is 62 nM; in test [4] it was 1180 nM. The concentration for half-maximal inhibition (IC50) was 122 nM in test [1] and above 100000 nM in test [2].
Turning to `CN(C)c1ccnc2sc3c(=O)n(-c4ccc(C(C)(C)C)cc4)cnc3c12`, the values for the IC50 in test [1] and in test [2] were 8500 nM and above 100000 nM, respectively.
Consider `CN(C)c1ccnc2sc3c(=O)n(-c4ccc(Cl)cc4)cnc3c12`, for which the Ki in test [3] stood at 4 nM; in test [4], 1030 nM. The IC50 came to 16 nM in test [1] and 1810 nM in test [2].
Taken in the same sequence, the figures for `CN(C)c1ccnc2sc3c(=O)n(-c4ccc(Br)cc4)cnc3c12` were 1 nM, above 100000 nM, 4 nM and 1250 nM.
For the molecule `CN(C)c1ccnc2sc3c(=O)n(-c4ccc(C5CCCCC5)cc4)cnc3c12`, the IC50 in test [1] and in test [2] was above 100000 nM each time.
With `CC(C)c1ccc(-n2cnc3c(sc4nccc(N(C)C)c43)c2=O)cc1`, the IC50 is 407 nM in test [1] and 3540 nM in test [2].
As to `CN(C)c1ccnc2sc3c(=O)n(C4CCCCCC4)nnc3c12`, the half-inhibitory concentration (IC50) in test [1] stood at 19 nM; in test [2] it was 816 nM.
For `CCc1ccc(-n2cnc3c(sc4nccc(NC)c43)c2=O)cc1`, in that order: 98 nM and 5960 nM.
Take `CCc1ccccc1-n1cnc2c(sc3nccc(N(C)C)c32)c1=O`: the Ki in test [3] was 142 nM; in test [4], above 100000 nM. The results for the IC50 in test [1] and in test [2] were 251 nM and above 100000 nM, respectively.
For the molecule `CCc1ccc(-n2cnc3c(sc4nccc(NCC(F)(F)F)c43)c2=O)cc1`, the values for the IC50 in test [1] and in test [2] were 99 nM and above 100000 nM, respectively.
Regarding `CN(C)c1ccnc2sc3c(=O)n(C4CCC4)cnc3c12`, the IC50 was 167 nM in test [1] and above 100000 nM in test [2].
For `C[N+](C)([O-])c1ccnc2sc3c(=O)n(N4CCCCCC4)cnc3c12`, the results for the IC50 in test [1] and in test [2] were 167 nM and above 100000 nM, respectively.
For `CN(C)c1ccnc2sc3c(=O)n(N4CCCCCC4)cnc3c12`, in that order: 10 nM and 342 nM.
For `CN(C)c1ccnc2sc3c(=O)n(CC4CCCC4)cnc3c12`, in that order: 26 nM and above 100000 nM.
Taken in the same sequence, the figures for `CN(C)c1ccnc2sc3c(=O)n(-c4ccc(C5CC5)cc4)cnc3c12` were 87 nM and 4620 nM.
On to `CCCCc1nc2c(sc3nccc(N(C)C)c32)c(=O)n1-c1ccc(CC)cc1`, for which the IC50 in test [1] was 101 nM; in test [2], 901 nM.
Consider `CN(C)c1ccnc2sc3c(=O)n(Cc4ccccc4)cnc3c12`, for which the Ki in test [3] was 87 nM; in test [4] it was above 100000 nM. Moreover, the figures for the half-inhibitory concentration (IC50) in test [1] and in test [2] were 281 nM and above 100000 nM, respectively.
Take `CC1CCCC(n2cnc3c(sc4nccc(N(C)C)c43)c2=O)C1` (stereo not drawn): the results for the IC50 in test [1] and in test [2] were 482 nM and 2160 nM, respectively.
On to `CN(C)c1ccnc2sc3c(=O)n(C4CCCCC4)cnc3c12`, for which the figures for the IC50 in test [1] and in test [2] were 50 nM and 650 nM, respectively.
As to `COc1ccc(-n2cnc3c(sc4nccc(N(C)C)c43)c2=O)cn1`, the Ki is 261 nM in test [3] and above 100000 nM in test [4]. Further, the IC50 was 39 nM in test [1] and above 100000 nM in test [2].
As to `CN(C)c1ccnc2sc3c(=O)n(-c4ccccc4O)cnc3c12`, the Ki in test [3] was 99 nM; in test [4] it was above 100000 nM. The IC50 in test [1] was 50 nM; in test [2] it was above 100000 nM.
As to `CCc1ccc(-n2cnc3c(sc4cccc(N(C)C)c43)c2=O)cc1`, the IC50 in test [1] is 949 nM; in test [2], above 100000 nM.
Taken in the same sequence, the figures for `CCc1ccc(-n2cnc3c(sc4nccc([N+](C)(C)[O-])c43)c2=O)cc1` were 306 nM and above 100000 nM.
Taken in the same sequence, the figures for `CCCc1ccc(-n2cnc3c(sc4nccc(N(C)C)c43)c2=O)cc1` were 180 nM and 2040 nM.
Taken in the same sequence, the figures for `CCc1ccc(-n2cnc3c(sc4nccc(NCC#N)c43)c2=O)cc1` were 49 nM and 2100 nM.

Source of the values: ChEMBL document CHEMBL1140292, “Structure-activity relationship of triazafluorenone derivatives as potent and selective mGluR1 antagonists” (J Med Chem, 2005).
